An excerpt weighted towards active compounds, which were near 3% of everything screened.
MC4R barr agon – agonists of human melanocortin 4 receptor (MC4R) beta-arrestin; P32245; U2OS MC4R beta-arrestin complementation, luminescence; percent of melanotan II response, DMSO zero; activation, % at 8.9 µM; 0.98% of 360,000 active;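 active = activation above a per-plate cutoff, the mean activation of sample wells on that plate plus 3 SD, cut at about 8% in these data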
ABHD5 PLIN5 PPI – ABHD5-PLIN5 protein interaction inhibition; Q00G26+Q8WTS1; Split G. princeps luciferase complementation, luminescence, 4 h; inhibition, % at 4 µM; 0.78% of 360,000 active; AID 602281;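 active = inhibition above the mean inhibition across every tested compound plus 3 SD, cut at about 22% in these data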;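 note: 0% = DMSO only wells and the 100% control is not disclosed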
Target sequence (Q00G26 whole entry, looked up): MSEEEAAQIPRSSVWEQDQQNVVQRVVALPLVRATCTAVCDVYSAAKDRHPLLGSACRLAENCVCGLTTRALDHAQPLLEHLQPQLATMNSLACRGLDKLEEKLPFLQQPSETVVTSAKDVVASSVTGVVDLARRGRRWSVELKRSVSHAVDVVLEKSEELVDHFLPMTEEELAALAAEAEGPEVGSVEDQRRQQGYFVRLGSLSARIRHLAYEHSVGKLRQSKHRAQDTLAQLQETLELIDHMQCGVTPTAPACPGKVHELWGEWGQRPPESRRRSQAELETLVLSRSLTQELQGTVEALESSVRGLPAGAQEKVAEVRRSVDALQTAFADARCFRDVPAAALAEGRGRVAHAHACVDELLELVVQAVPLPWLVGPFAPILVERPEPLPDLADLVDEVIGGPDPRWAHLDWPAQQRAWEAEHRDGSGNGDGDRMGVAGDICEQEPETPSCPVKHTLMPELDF
Target sequence (Q8WTS1 whole entry, looked up): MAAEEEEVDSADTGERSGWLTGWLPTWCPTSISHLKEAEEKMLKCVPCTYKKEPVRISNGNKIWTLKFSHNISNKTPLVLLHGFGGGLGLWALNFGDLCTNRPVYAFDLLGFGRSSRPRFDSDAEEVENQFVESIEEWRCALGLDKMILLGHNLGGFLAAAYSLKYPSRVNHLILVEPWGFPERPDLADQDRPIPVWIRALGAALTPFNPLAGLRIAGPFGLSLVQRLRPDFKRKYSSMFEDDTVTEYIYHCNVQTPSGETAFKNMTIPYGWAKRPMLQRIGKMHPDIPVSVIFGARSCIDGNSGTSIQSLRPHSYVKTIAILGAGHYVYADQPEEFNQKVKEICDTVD
PfGluPho inh – PfG6PD (Plasmodium falciparum) enzyme inhibition; PfGluPho enzyme, NADPH resazurin-diaphorase fluorescence; inhibition, % at 20 µM; AID 504690; 0.78% of 350,000 active;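 active = inhibition reaching at least a set limit at 20 µM in the primary screen, cut at about 59% in these data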;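 note: 0% = DMSO wells with substrate and 100% = DMSO wells lacking glucose-6-phosphate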
MC4R antag cAMP – human MC4R antagonism in cAMP assay | P32245 | MC4R-expressing cells, MTII-stimulated cAMP, LANCE TR-FRET | inhibition, % at 6.5 µM | 0.48% of 360,000 active | AID 540295;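 active = inhibition above its plate's cutoff, the mean of tested wells on that plate plus 3 SD, cut at about 29% in these data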;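 note: 0% = Melanotan II alone and 100% = Melanotan II plus saturating MCL0020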
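Material: U2OS-MC4R stable cell line | Reagent: Melanotan II challenge after compound preincubation | Doses: One concentration, 6.5 µM nominal | Incubation: 30-min compound preincubation, 1-h Melanotan II challenge, 1-h detection, room temperature | Signal: TR-FRET cAMP assay | Replicates: One well per compound, no replicates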
B2AR ag – human beta-2 adrenergic receptor agonism by FAP | Am2.2-beta2AR cells, FAP receptor internalization, flow cytometry | response, % (concentration not given with the values) | 0.43% of 340,000 active | AID 504454;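 active = response above a set limit, near 3 SD of response in nonfluorescent compounds, cut at about 42% in these data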
MC4R barr conf – human MC4R beta-arrestin agonism confirmation; 31% of 2,400 active; activation, % at 8.9 µM; U2OS MC4R beta-arrestin recruitment, luminescence; scaled DMSO 0%, Melanotan II 100%; shares compounds with MC4R barr agon;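 active = mean activation across replicates above the hit cutoff set in the earlier primary screen, cut at about 8% in these data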
MOR-DOR barr ag – activates mu-delta opioid heterodimer, MC4R agonist counter-screen; shares compounds with MC4R barr agon; U2OS PathHunter beta-arrestin, beta-gal luminescence; percent of deltorphin B response, DMSO zero; activation, % at 9.2 µM; 5.8% of 2,400 active; AID 602194;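 active = mean activation across replicates exceeds the hit threshold derived in the earlier primary screen, cut at about 18% in these data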;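 note: 100% = deltorphin B at 0.9 µM final and 0% = DMSO alone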
* marks the source's active call; other numbers are inactive results; . = not tested or not shown.

SMILES	MC4R barr agon	ABHD5 PLIN5 PPI	PfGluPho inh	MC4R antag cAMP	B2AR ag	MC4R barr conf	MOR-DOR barr ag
CCN(CC)C(=O)Cn1cc(C(=O)C(=O)N2CC=C(c3ccccc3)CC2)c2ccccc21	0	1	13	21	-12	.	.
NNC(=O)c1cc(C23CC4CC(CC(C4)C2)C3)[nH]n1	1	-11	7	0	-4	.	.
COc1ccc2c(Cl)c(C(=O)N/N=C/c3ccc4c(c3)OCO4)sc2c1	12*	0	-13	-4	-1	7	4
CCOc1cccc(C(=O)Nc2ccc(NC(=O)c3cc4ccccc4o3)c(OC)c2)c1	12*	6	-11	2	13	34*	30*
Cc1cc2c(cc1C)-c1nnnn1C(N1CCCCC1)C(=O)N2 (configuration not stated)	.	2	.	.	.	.	.
COc1ccc2c(c1)CCc1c(C(=O)NCCc3ccc(OC)c(OC)c3)noc1-2	20*	-4	3	-7	2	6	3
COc1ccc(C(=O)OCc2cc3cccc(C)c3[nH]c2=O)cc1	15*	4	0	5	4	2	14
COc1ccc(-c2csc3nc(C)nc(N4CCCCC4)c23)cc1OC	9.6*	-2	-7	5	13	-1	4
S=c1[nH]nc(COc2ccccc2)n1/N=C/c1c(Cl)cccc1Cl	11*	-6	10	6	9	2	4
Cc1ccc(SCCSc2nc(C)cc(=O)[nH]2)cc1	-1	-4	-8	0	12	.	.
CSc1nnc(C)c(/C=C/NOCc2cccc(F)c2)n1	-1	-6	10	17	12	.	.
Oc1ccccc1C1CCCCC1c1ccccc1 (configuration not stated)	2	-13	1	2	14	.	.
C=CCNc1ncnc2c1ncn2[C@H]1CN(Cc2ccc(-c3ccccc3)cc2)C[C@@H](CO)O1	-1	-13	.	8	.	.	.
Cn1c(CNC(=O)c2ccc(Cl)cc2)nnc1SCC(=O)Nc1sc2c(c1C#N)CCCC2	17*	1	-20	-1	-5	1	4
O=C(OC(C(=O)NC1CCCCC1)c1ccc(C(F)(F)F)cc1)c1ccco1 (configuration not stated)	11*	-9	2	-2	-13	2	4
CCCOc1ccc(C(=O)NC2CCSc3ccccc32)cc1 (configuration not stated)	17*	0	1	8	-3	1	6
COc1ccc(NC(=O)c2cc(-c3ccc(C)cc3O)n[nH]2)c(OC)c1	10*	-8	-1	15	0	-2	4
CC(=O)c1ccc(Cc2ccc(C(C)=O)s2)s1	11*	13	-18	0	.	12*	2
CCCOc1ccc(F)cc1-c1cc(C(=O)Nc2cc(OC)ccc2OC)[nH]n1	16*	2	.	5	.	1	11
Cc1ccccc1C(=O)Nc1nc(=S)ss1	-2	-11	49	2	11	.	.
c1ccc(Cc2nnc(-c3ccccc3)o2)cc1	15*	7	5	4	2	25*	19*
O=C(Nc1ccc(-c2cn3c(n2)SCC3)cc1)c1ccco1	1	-7	3	-1	12	.	.
Cc1ccccc1CNC(=O)C1CCCN(c2nnc(C)c3c(C)n(-c4ccccc4)nc23)C1 (configuration not stated)	6	0	54	9	6	.	.
Cc1ccc(-c2nc(C)sc2CC(=O)Nc2cccc(C)c2C)cc1	-2	0	6	7	0	.	.
NC(=O)NC(=O)COC(=O)[C@H](Cc1ccccc1)NC(=O)c1cccs1	-1	0	1	23	5	.	.
SMILES	MC4R barr agon	ABHD5 PLIN5 PPI	PfGluPho inh	MC4R antag cAMP	B2AR ag	MC4R barr conf	MOR-DOR barr ag
O=C(O)c1cccc(S(=O)(=O)N2CCN(Cc3ccc4c(c3)OCO4)CC2)c1	-3	0	-17	-5	2	.	.
Cc1cccc2c(N=Nc3ccccc3)c(O)[nH]c12	15*	-7	4	-3	0	1	2
COc1ccc(NC(=O)C2C(=O)N(C)C3(C)CC2c2ccccc2O3)cc1 (configuration not stated)	0	-7	8	0	-1	.	.
CCOc1ccc(CNC(=O)Cn2c(=O)c3cccn3c3ccccc32)cc1	22*	1	-8	5	2	2	3
C/C(=N\N=C1\NC(=O)C(CC(=O)Nc2ccc(C)c(Cl)c2)S1)C(C)(C)C (configuration not stated)	16*	-4	9	15	4	5	5
CCOc1ccc2[nH]c3c(NCC(C)C)ncnc3c2c1	-2	3	14	6	6	.	.
O=C(CCN1CCOCC1)NNC(=O)c1ccc([N+](=O)[O-])cc1[N+](=O)[O-]	-2	-5	17	2	-2	.	.
COc1ccc(-c2cnc3c(NC(C)=O)cc(-c4ccccc4OC)cn23)cc1OC	22*	3	.	-28	.	25*	2
CC(C)(C)c1ccc(S(=O)(=O)NNC(=O)c2cc3ccccc3[nH]2)cc1	17*	-11	-9	10	3	8	16
O=C(CSc1ccc2ccccc2n1)c1ccccc1	1	9	2	-1	2	.	.
COc1ccc(-c2cc3ccccc3oc2=O)cc1NC(=O)c1ccc(Br)o1	13*	-1	-6	3	-3	3	3
N#Cc1c(C(F)(F)F)cc(-c2cccs2)nc1SCc1ccc(Cl)nc1	16*	-11	4	9	-8	6	3
S=C(NC1CCCCC1)N1CCCCC1	0	4	2	-3	10	.	.
Cc1ccc(C)c(OCC(=O)NNC(=O)CCN2CCN(c3ccccc3)CC2)c1	-4	-4	1	-1	3	.	.
COc1ccc(C(=O)Nc2ccc(OCc3ccccc3)cc2)cc1[N+](=O)[O-]	30*	-3	17	0	3	10*	7
O=C(C1CCN(Cc2cccs2)CC1)N1CCN(Cc2ccc3c(c2)OCO3)CC1	-1	-1	3	0	2	.	.
CCCCC(=O)N(C)c1c(CC)nc2c(OCC(=O)C(C)(C)C)cccn12	0	-4	.	9	.	.	.
CCOc1ccccc1NC(=O)c1ccc2[nH]c(C)c(C)c2c1	12*	5	28	11	-1	1	8
Cc1cc(C)n(CC(O)Cn2c3ccc(Cl)cc3c3cc(Cl)ccc32)c(=O)n1 (configuration not stated)	2	14	8	5	0	.	.

From PubChem BioAssay
